# Data taken from publication PMC4944842 (Molecular cancer therapeutics, 2010).
# What was measured:
# [1] = biological target: Rock-II (Homo sapiens, UniProt O75116); assay: Kinase profiling at 10 µmol/L; assay type: biochemical; details: read-out: activity remaining
# How it was run: (§1)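 Millipore profiling covered 50 human kinases. Test compound was tested at 10 µmol/L, with ATP at the Km of each enzyme. Readout was % kinase activity remaining.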
# [2] = biological target: p70S6K (Homo sapiens, UniProt P23443); assay: Kinase enzyme assay; assay type: biochemical; details: read-out: activity remaining
# How it was run: as §1
# [3] = tested on: U87MG human glioblastoma xenografts; assay: Pharmacodynamic AKT biomarker immunoblotting in tumor xenografts; assay type: in vivo, mice; details: 50 mg/kg i.p. × 4 days
# How it was run: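 Mice bearing s.c. U87MG xenografts received 50 mg/kg i.p. daily for 4 days. Tumors were harvested 2 and 6 h after the last dose; protein was measured by Bradford and tumors were immunoblotted. Each phosphoprotein/total protein ratio was normalized to GAPDH and expressed relative to vehicle controls (=1.0). Data are mean ± SE of 3–5 determinations.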
# [4] = tested on: U87MG human glioblastoma cells; assay: 96-hour SRB antiproliferative assay; assay type: cell-based; details: U-87 MG, read-out: GI50 for growth inhibition (mean±SD)
# How it was run: (§2)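 Cells attached for 36 h before treatment so they were in exponential growth. Test compound came from a 10 mM DMSO stock. Growth was measured by sulforhodamine B staining after 96 h of exposure. GI50 was derived by a previously published method and reported as mean ± SD of 3–5 independent experiments.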
# [5] = biological target: CHK2 (Homo sapiens, UniProt O96017); assay: Kinase profiling at 10 µmol/L; assay type: biochemical; details: read-out: activity remaining
# How it was run: as §1
# [6] = biological target: PKA (Homo sapiens, UniProt P17612); assay: Kinase enzyme assay; assay type: biochemical; details: read-out: activity remaining
# [7] = tested on: PC3 human prostate cancer cells; assay: 96-hour SRB antiproliferative assay; assay type: cell-based; details: read-out: GI50 for growth inhibition (mean±SD)
# How it was run: as §2
# [8] = tested on: LNCaP human prostate cancer cells; assay: 96-hour SRB antiproliferative assay; assay type: cell-based; details: read-out: GI50 for growth inhibition (mean±SD)
# How it was run: as §2
# [9] = tested on: PTEN-null U87MG human glioblastoma cells; assay: Flow cytometry cell cycle analysis; assay type: cell-based
# [10] = tested on: PTEN-null U87MG human glioblastoma xenografts; assay: Antitumor activity in human tumor xenograft; assay type: in vivo, mice; details: 25 mg/kg i.p. × 5 of 7 days
# How it was run: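 U87MG cells (2 × 10⁶) were injected s.c. into the right flank of 6–8-week-old female […] mice. Mice were randomized at ~100 mm³ mean tumor volume and given test compound i.p. or vehicle (10% DMSO, 5% Tween 20, 85% saline). Body weight and caliper tumor diameters were recorded three times weekly. Volume = 4/3π[(d1+d2)/4]³; tumors were excised and weighed at study end.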
# [11] = tested on: U87MG human glioblastoma cells; assay: Immunoblotting of AKT biomarkers and cell cycle proteins; assay type: cell-based
# How it was run: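 U87MG cells were exposed for 1 h to increasing test-compound concentrations, or to one fixed concentration sampled at intervals up to 48 h. Controls were DMSO and LY294002 (30 µM, 1 h). Phospho and total AKT, GSK3β, PRAS40, FOXO1/3a, S6RP, cyclin D1, p21 and p27 were immunoblotted (10% Tris-glycine gels, PVDF, overnight 4 °C primaries, ECL). GAPDH served as loading control.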
# [12] = tested on: panel of kinases representative of the human protein kinome; assay: Kinase profiling at 10 µmol/L against panel of kinases; assay type: biochemical; details: ATP at Km
# How it was run: as §1
# [13] = tested on: PC3 and LNCaP prostate cancer cell lines, HCT116 colorectal cancer cells and MCF7 human breast cancer cells; assay type: cell-based; details: one hour exposure, 3 or 10 µM
# How it was run: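 PC3, LNCaP, HCT116 and MCF7 cells were exposed for 1 h to 3 or 10 µM test compound. Controls were DMSO and LY294002 (30 µM, 1 h). Lysates were run on 10% Tris-glycine gels, transferred to PVDF and blocked in 5% milk/Tris-NaCl-Tween. Primary antibodies were applied overnight at 4 °C, then HRP secondaries for 1 h, with ECL detection. GAPDH served as loading control.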
# [14] = tested on: HER2-positive, PIK3CA-mutant BT474 human breast cancer xenografts; assay: Antitumor activity in human tumor xenograft; assay type: in vivo, mice; details: 40 mg/kg bid × 5 of 7 days
# How it was run: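 BT474 cells (5 × 10⁶) in medium mixed 1:1 with matrigel were implanted into mammary fat pads of female mice. Estradiol pellets (0.025 mg, 90-day release) had been placed s.c. 3 days earlier. Mice were randomized at ~100 mm³ mean tumor volume. Dosing was 40 mg/kg i.p. twice daily for 5 days versus vehicle (10% DMSO, 5% Tween 20, 85% saline). Tumors (calipers) and body weight were measured thrice weekly.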
# [15] = Pharmacokinetics after single dose of 25 mg/kg; assay type: in vivo, mice
# How it was run: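 Mice bearing HCT116 xenografts received a single 25 mg/kg dose i.v., i.p. or p.o. Plasma and tumor were sampled over time, 3–5 mice per time point. Drug was extracted with methanol and quantified by LC-MS on a Synergi-Polar RP column (0.1% formic acid/methanol gradient, 0.6 ml/min, 12 min). Data are mean ± SE.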
# Chain of Rock-II (O75116 whole entry): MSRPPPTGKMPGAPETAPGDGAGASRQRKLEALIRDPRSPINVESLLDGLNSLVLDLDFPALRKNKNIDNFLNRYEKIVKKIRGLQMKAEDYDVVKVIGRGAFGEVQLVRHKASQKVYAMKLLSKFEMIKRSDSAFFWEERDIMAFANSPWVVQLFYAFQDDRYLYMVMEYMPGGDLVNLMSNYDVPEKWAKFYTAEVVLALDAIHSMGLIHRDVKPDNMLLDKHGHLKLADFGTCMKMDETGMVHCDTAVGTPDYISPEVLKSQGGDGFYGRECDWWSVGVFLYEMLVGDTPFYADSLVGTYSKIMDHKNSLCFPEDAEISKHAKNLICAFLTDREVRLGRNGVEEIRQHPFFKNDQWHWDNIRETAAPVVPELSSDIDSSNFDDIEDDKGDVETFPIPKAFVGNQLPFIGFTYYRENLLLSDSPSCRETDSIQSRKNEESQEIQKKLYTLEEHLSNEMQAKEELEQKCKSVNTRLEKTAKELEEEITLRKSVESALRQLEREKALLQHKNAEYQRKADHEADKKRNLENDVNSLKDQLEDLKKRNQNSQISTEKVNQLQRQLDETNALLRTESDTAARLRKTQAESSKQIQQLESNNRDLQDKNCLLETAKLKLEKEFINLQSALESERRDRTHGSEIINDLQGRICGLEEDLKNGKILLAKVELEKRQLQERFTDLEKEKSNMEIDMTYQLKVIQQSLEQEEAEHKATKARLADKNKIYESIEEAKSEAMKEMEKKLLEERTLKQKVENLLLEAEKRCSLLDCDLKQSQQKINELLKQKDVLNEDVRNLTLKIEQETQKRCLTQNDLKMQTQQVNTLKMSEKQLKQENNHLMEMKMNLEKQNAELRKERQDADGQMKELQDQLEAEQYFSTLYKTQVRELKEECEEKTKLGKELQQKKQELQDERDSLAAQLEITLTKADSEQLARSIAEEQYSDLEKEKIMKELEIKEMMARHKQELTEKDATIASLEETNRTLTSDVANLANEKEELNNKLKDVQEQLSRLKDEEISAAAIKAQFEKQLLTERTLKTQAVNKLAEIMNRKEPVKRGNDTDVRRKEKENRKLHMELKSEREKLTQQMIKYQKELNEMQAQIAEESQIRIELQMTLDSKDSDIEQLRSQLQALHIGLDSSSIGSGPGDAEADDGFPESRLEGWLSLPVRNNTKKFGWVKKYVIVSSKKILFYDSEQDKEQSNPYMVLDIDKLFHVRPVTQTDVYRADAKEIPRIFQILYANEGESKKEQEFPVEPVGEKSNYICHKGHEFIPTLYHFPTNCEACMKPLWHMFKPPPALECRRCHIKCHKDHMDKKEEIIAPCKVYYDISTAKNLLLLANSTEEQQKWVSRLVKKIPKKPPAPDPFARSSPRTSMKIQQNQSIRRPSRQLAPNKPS
# Chain of p70S6K (P23443 whole entry): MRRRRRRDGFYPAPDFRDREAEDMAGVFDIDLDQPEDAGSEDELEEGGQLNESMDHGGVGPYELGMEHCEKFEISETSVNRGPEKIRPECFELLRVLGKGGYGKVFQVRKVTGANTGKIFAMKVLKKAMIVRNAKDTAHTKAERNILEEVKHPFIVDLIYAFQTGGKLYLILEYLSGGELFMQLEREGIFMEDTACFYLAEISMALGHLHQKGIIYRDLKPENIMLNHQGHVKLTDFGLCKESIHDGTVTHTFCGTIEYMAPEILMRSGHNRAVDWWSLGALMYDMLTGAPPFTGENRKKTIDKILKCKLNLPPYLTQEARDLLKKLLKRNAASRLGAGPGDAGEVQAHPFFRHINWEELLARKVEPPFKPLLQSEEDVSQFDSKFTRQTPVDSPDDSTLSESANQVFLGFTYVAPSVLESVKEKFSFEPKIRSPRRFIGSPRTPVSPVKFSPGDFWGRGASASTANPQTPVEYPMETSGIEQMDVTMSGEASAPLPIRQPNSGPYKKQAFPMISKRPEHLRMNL
# Chain of CHK2 (O96017 whole entry): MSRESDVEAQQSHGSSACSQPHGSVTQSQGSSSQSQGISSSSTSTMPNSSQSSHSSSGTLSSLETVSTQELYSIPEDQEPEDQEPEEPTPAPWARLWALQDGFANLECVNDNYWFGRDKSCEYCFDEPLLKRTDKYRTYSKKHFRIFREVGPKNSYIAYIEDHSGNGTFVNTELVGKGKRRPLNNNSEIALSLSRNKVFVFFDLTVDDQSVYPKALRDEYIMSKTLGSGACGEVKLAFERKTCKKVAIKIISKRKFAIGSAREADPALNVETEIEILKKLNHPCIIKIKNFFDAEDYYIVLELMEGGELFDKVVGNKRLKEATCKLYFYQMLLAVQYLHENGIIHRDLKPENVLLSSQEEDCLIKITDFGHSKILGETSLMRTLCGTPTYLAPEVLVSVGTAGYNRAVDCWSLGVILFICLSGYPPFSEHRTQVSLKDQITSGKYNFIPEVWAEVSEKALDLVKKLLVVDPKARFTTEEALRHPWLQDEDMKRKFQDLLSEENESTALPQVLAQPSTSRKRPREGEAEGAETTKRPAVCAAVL
smiles,measurement,setting,value
"NC1(Cc2ccc(Cl)cc2)CCN(c2ncnc3[nH]ccc23)CC1 [CCT128930, 4-(4-chlorobenzyl)-1-(7H-pyrrolo[2,3-d]pyrimidin-4-yl)piperidin-4-amine]",remaining activity at 10 µM,[1],< 25%
same,remaining activity at 10 µM,[2],< 25%
same,phosphorylation of Ser9 GSK3β,[3]; 2 and 6 hours (P<0.001 and P<0.01),significant decreases
same,phosphorylation of Ser235/236 S6RP,[3]; 2 and 6 hours (P<0.05 and P<0.01),significant decreases
same,phosphorylation of Thr246 PRAS40,[3]; 2 and 6 hours (P<0.05 and P<0.05),significant decreases
same,Ser473 phosphorylation on AKT,[3]; 2 and 6 hours after last dose (P<0.001 and P<0.01),significant increase
same,GI50,[4],6.3 µM
same,remaining activity at 10 µM,[5],< 25%
same,remaining activity at 10 µM,[6],< 25%
same,GI50,[7],1.9 µM
same,GI50,[8],0.35 µM
same,G2/M cells,"[9]; 1 × GI50, 24 hours, DMSO control 16.7%",18.9%
same,S phase cells,"[9]; 1 × GI50, 24 hours, DMSO control 32.3%",13.2%
same,G0/G1 phase cells,"[9]; 1 × GI50, 24 hours, DMSO control 46.4%",63.2%
same,G2/M phase cells,"[9]; 3 × GI50 (18.9µM), 24 hours, DMSO control 17.8%",30.5%
same,S phase cells,"[9]; 3 × GI50 (18.9µM), 24 hours, DMSO control 36.6%",2.0%
same,G0/G1 phase cells,"[9]; 3 × GI50 (18.9µM), 24 hours, DMSO control 43.6%",64.8%
same,weight loss,[10],no weight loss
same,cyclin D1 over time,[11]; 18.9 μM,decreased after 8 hours
same,pSer473 AKT over time,"[11]; 18.9 μM (3× GI50), after 30 minutes, sustained for 48 hours",increase in phosphorylation
same,pThr32 FOXO3a phosphorylation,"[11]; 18.9 μM, after one hour exposure",marked decrease
same,pSer235/236 S6RP signal over time,"[11]; 18.9 μM, decrease at 30 minutes",complete loss after 2 hours
same,pSer240/244 S6RP signal over time,"[11]; 18.9 μM, decreased from 4 hours",abolished after 8 hours
same,pSer9 GSK3β phosphorylation over time,"[11]; 18.9 μM, from 30 minutes, sustained at least 24 hours, recovery at 48 hours",rapid and profound loss
same,pThr246 PRAS40 over time,"[11]; 18.9 μM, from 30 minutes, sustained throughout 48 hours",marked loss in phosphorylation
same,CDK inhibitor p27 over time,"[11]; 18.9 μM, from 2 hours",induction
same,"exposure sufficient to markedly inhibit phosphorylation of GSK3β, S6RP, FOXO1 and PRAS40",[11]; 1 hour,5 to 10 µM
same,concentration decreasing cyclin D1 expression,[11]; 1 h treatment,≥ 40 µM
same,"concentration inhibiting direct substrates of AKT (Ser9 GSK3β, pThr246 PRAS40 and pT24 FOXO1/p32 FOXO3a)",[11]; 1 h treatment,≥ 5 μM
same,concentration inhibiting downstream target pSer235/236 S6RP,[11]; 1 h treatment,≥ 10 μM
same,effect on pSer240/244 S6RP,"[11]; 1 h treatment, increasing concentrations",minimal effects
same,concentration up to which AKT phosphorylation at serine 473 is induced,"[11]; 1 h treatment, decrease at higher concentrations",up to 20 μM
same,apoptosis as measured by PARP cleavage,[11]; after CCT128930 treatment (Supplementary Figure 2),increase
same,cross-reactivity with 47 other kinases,[12],minimal cross-reactivity
same,pSer473 AKT,[13],induction
same,pSer9 GSK3β,[13]; all four cell lines,Decreased phosphorylation
same,pSer240/244 S6RP,[13]; all four cell lines,decreased
same,antitumor effect,[14],complete growth arrest
same,"body weight nadir, % of the initial body weight",[14]; day 15 of treatment,94.8%
same,peak tumor concentration,"[15]; 25 mg/kg i.p., HCT116 human colon tumor xenograft",8 µM
same,AUC0-∞ tumor,"[15]; 25 mg/kg i.p., HCT116 tumor xenograft",25.8 µMh
same,administered dose recovered unaltered in urine,"[15]; 25 mg/kg i.p., after 24 hours (data not shown)",0.23%
same,AUC0-∞ plasma,"[15]; 25 mg/kg i.p., mice",1.3 µMh
same,AUC0-∞ plasma,"[15]; 25 mg/kg i.v., mice",4.6 µMh
same,peak concentration in plasma,"[15]; 25 mg/kg i.v., mice",6.4 µM
same,peak plasma concentration,"[15]; 25 mg/kg p.o., mice",0.43 µM
